A short description of this data set: Drug level in Wistar rat plasma treated with 1-Hydroxyl-2-cyano-3-(4-(methyl-L-glutaminate-N5-yl)-benzyloxy)-12-oxo-oleana-2(3),9(11)-dien-28-oic Acid Methyl Ester assessed as esterase-mediated metabolite formation at 100 uM after 8 hrs by HPLC analysis. The format is ADME. Put shortly: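 Plasma, and kidney and liver homogenates in PBS, from three Wistar rats; substrate added at 100 μM at 37 °C; metabolite measured by HPLC every 60 min for 8 h; mean ± SD of three experiments.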

Results on one compound are retold here after ChEMBL document CHEMBL4017544 (J Med Chem, 2017).

Take `COC(=O)[C@]12CCC(C)(C)C[C@H]1[C@H]1C(=O)C=C3[C@@]4(C)[C@@H](O)C(C#N)=C(OCc5ccc(NC(=O)CC[C@H](N)C(=O)O)cc5)C(C)(C)[C@@H]4CC[C@@]3(C)[C@]1(C)CC2`: the Drug metabolism entry was “Metabolite_Detected”.
